Results: ChEMBL document CHEMBL1157340, “Highly substituted terphenyls as inhibitors of parasite cGMP-dependent protein kinase activity” (J Nat Prod, 2006)

Key:
Toxoplasma gondii = experiment: Antiparasitic activity against Toxoplasma gondii in human foreskin fibroblast by beta-galactosidase assay; type: functional, organism-based
Method in brief: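 Human foreskin fibroblasts grown to confluence, then infected with T. gondii strain stably expressing bacterial β-galactosidase; parasite growth allowed 5 days with test samples present. Chlorophenol red-β-D-galactopyranoside added, further 2–4 h incubation, absorbance read at 570 nm as measure of parasite viability. IC50 reported.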

[1] = molecular target: cGMP-dependent protein kinase (Eimeria tenella); experiment: Inhibition of Eimeria tenella cGMP-dependent protein kinase assessed as inhibition of transfer of phosphate group by radiometric assay

Work on CN1CCC(c2cc(-c3ccncc3)c(-c3ccc(F)cc3)[nH]2)CC1 yielded an IC50 (Toxoplasma gondii) of 0.21 µM and an IC50 [1] of under 0.001 µM.
COc1c(O)c(-c2ccccc2)cc(O)c1-c1ccccc1O gave an IC50 (Toxoplasma gondii) of 10.4 µM and an IC50 [1] of 5.2 µM.
COc1c(O)c(-c2ccccc2)cc(O)c1-c1cc(O)ccc1O showed an IC50 (Toxoplasma gondii) of 9.5 µM and an IC50 [1] of 5.8 µM.
In the case of COc1cc(-c2ccccc2)c(O)c(O)c1-c1ccccc1 [TERFEROL], the IC50 (Toxoplasma gondii) is reported as 26.8 µM and the IC50 [1] is reported as 3.9 µM.
